Experimental data: ChEMBL document CHEMBL2029249, “N-Methyl-3-(tetrahydro-2H-pyran-4-yl)-2,3,4,9-tetrahydro-1H-carbazole-6-carboxamides as a novel class of cannabinoid receptors agonists with low CNS penetration” (Bioorg Med Chem Lett, 2012)
In brackets after ≈: the same amount, converted by molar mass.

Key:
Cannabinoid receptor 1 [1] = target: T1, Cannabinoid receptor 1 (Homo sapiens, UniProt P21554); assay: Agonist activity at human CB1 receptor expressed in HEK293 cells assessed as [35S]GTPgamma binding relative to WIN55212-2; type: functional, cell-based
T1 sequence (P21554 whole entry): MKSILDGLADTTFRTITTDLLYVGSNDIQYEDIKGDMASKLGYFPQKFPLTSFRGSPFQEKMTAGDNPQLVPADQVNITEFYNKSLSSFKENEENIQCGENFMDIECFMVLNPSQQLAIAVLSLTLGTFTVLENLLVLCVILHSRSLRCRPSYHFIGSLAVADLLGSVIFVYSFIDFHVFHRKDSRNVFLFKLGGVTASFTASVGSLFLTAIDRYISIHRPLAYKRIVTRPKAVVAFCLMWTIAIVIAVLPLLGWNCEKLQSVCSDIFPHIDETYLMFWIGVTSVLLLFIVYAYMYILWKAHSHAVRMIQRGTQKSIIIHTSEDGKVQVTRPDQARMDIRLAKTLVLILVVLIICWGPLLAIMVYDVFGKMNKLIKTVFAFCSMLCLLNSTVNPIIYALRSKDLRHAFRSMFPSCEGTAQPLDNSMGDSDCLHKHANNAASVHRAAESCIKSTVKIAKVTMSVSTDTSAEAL
Procedure, shortened: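 GTPγ35S binding on membranes from HEK293 EBNA cells stably transfected with cloned human CB1; Emax relative to WIN55,212-2 as reference agonist; means of at least three measurements.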

[2] = Intrinsic clearance in human liver microsomes at 1 uM in presence of NADPH; type: ADME, Microsome; details: read-out: CLH
[3] = Thermodynamic solubility of the compound at pH 7.4; details: buffer
Cannabinoid receptor 1 [4] = target: T1, Cannabinoid receptor 1; assay: Agonist activity at human CB1 receptor expressed in HEK293 cells assessed as [35S]GTPgamma binding; type: functional, cell-based
[5] = Ratio of drug level in brain to plasma in rat by microdialysis assay
Cannabinoid receptor 1 [6] = target: T1, Cannabinoid receptor 1; assay: Displacement of [3H]CP55940 from human CB1 receptor expressed in HEK293 cells; type: cell-based
Cannabinoid receptor 2 = Cannabinoid receptor 2 (Homo sapiens, UniProt P34972); assay: Binding affinity to human CB2 receptor
Cannabinoid receptor 2, sequence (P34972 whole entry): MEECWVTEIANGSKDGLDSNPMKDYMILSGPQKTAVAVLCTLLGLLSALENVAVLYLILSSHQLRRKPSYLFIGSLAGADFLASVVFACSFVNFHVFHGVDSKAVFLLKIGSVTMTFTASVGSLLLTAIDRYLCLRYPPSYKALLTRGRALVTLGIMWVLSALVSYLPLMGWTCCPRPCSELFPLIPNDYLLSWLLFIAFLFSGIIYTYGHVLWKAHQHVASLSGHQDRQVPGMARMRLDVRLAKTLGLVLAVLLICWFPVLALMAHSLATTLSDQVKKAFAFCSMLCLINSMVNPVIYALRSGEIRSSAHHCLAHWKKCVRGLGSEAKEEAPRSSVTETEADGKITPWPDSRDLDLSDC

[7] = Apparent permeability from apical to basal side of human Caco2 cells at 10 uM; details: Caco-2
[8] = target: Voltage-gated inwardly rectifying potassium channel KCNH2 (Homo sapiens, UniProt Q12809)
Voltage-gated inwardly rectifying potassium channel KCNH2, sequence (Q12809 whole entry): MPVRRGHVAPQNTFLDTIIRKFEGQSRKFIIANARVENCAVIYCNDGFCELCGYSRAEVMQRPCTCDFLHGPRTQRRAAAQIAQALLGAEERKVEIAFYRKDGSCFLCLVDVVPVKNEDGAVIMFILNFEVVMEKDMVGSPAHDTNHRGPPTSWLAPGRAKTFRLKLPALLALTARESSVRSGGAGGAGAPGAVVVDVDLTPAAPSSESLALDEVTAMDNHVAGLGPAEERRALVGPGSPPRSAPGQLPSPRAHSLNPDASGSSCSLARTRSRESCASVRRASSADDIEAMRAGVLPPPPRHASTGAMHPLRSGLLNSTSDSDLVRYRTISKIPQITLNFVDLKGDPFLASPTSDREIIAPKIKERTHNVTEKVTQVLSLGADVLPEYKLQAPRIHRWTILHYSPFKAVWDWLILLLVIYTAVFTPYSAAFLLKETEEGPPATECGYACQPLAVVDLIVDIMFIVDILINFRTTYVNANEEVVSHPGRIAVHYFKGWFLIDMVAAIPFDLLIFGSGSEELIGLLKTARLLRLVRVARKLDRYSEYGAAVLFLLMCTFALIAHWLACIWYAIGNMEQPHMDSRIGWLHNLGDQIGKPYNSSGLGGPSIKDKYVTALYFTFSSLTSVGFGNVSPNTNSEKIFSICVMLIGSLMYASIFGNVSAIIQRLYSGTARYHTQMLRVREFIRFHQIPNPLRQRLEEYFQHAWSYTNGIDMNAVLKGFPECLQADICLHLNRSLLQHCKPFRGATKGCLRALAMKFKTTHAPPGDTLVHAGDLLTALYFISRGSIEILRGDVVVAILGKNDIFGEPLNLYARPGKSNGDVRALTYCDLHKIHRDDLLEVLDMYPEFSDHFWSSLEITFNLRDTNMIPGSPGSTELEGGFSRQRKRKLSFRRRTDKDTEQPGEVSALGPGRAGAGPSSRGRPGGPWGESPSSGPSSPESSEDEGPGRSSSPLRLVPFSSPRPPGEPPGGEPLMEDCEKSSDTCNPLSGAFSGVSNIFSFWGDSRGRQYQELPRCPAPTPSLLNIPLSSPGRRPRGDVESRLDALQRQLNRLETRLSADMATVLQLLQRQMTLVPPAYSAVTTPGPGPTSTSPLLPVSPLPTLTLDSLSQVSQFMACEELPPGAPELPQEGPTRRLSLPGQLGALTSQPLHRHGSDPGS

Compound | Emax (Cannabinoid receptor 1 [1]) | microsomal CLint at 1 µM [2] | solubility thermodynamic [3] | EC50 (Cannabinoid receptor 1 [4]) | Kp [5] | Ki (Cannabinoid receptor 1 [6]) | Ki (Cannabinoid receptor 2) | Papp A→B at 10 µM [7] | IC50 [8]
CN(CCCC(=O)NC1CC1)C(=O)c1ccc2c(c1)c1c(n2C)CCC(C2CCOCC2)C1 (stereo unspecified) | 113% | 73 µL/min/mg | 444 µM (≈ 201 µg/mL) |  |  |  |  |  | 
CN(CCCC(=O)NC1COC1)C(=O)c1ccc2c(c1)c1c(n2C)CC[C@@H](C2CCOCC2)C1 | 116% | 29 µL/min/mg | 1670 µM (≈ 781 µg/mL) | 43.7 nM | 0.019 |  |  |  | 
CCN(CC(=O)NC1CC1)C(=O)c1ccc2c(c1)c1c(n2C)CC[C@H](C2CCOCC2)C1 | 106% |  | 49 µM (≈ 21.4 µg/mL) | 24.2 nM |  | 17.3 nM |  |  | 
CN(CCCC(=O)NCCO)C(=O)c1ccc2c(c1)c1c(n2C)CC[C@@H](C2CCOCC2)C1 | 120% | 17 µL/min/mg | 2490 µM (≈ 1130 µg/mL) |  |  |  |  |  | 
CNC(=O)CCCN(C)C(=O)c1ccc2c(c1)c1c(n2C)CC[C@H](C2CCOCC2)C1 |  | 31 µL/min/mg | 1070 µM (≈ 455 µg/mL) |  |  | 576 nM |  |  | 
CN(CC(=O)NC1CC1)C(=O)c1ccc2c(c1)c1c(n2C)CC[C@@H](C2CCOCC2)C1 | 116% | 30 µL/min/mg | 86 µM (≈ 36.4 µg/mL) | 39.9 nM | 0.024 | 24.5 nM | 21.5 nM | 27 ×10⁻⁶ cm/s | 
CN(C(=O)c1ccc2c(c1)c1c(n2C)CC[C@@H](C2CCOCC2)C1)[C@H](CO)CCC(=O)NCCF | 118% | 27 µL/min/mg | 1310 µM (≈ 639 µg/mL) |  | 0.025 |  |  | 0.11 ×10⁻⁶ cm/s | > 33000 nM
Cc1c(C(=O)c2cccc3ccccc23)c2cccc3c2n1[C@H](CN1CCOCC1)CO3 [WIN-552122] |  |  | 2 µM (≈ 0.853 µg/mL) |  | 2.3 |  |  |  | 
CCN(CC(=O)NC1CC1)C(=O)c1ccc2c(c1)c1c(n2C)CCC(C2CCOCC2)C1 (racemic) | 106% | 53 µL/min/mg | 36 µM (≈ 15.8 µg/mL) |  |  |  |  |  | 
CNC(=O)CC[C@@H](CO)N(C)C(=O)c1ccc2c(c1)c1c(n2C)CC[C@@H](C2CCOCC2)C1 | 124% | 15 µL/min/mg | > 3000 µM |  | < 0.02 |  |  | 0.15 ×10⁻⁶ cm/s | > 33000 nM
CN(CC(=O)NC1CC1)C(=O)c1ccc2c(c1)c1c(n2C)CC[C@H](C2CCOCC2)C1 | 111% | 38 µL/min/mg | 63 µM (≈ 26.7 µg/mL) | 446 nM |  | 177 nM | 49.1 nM |  | 
Cn1c2c(c3cc(C(=O)NCCCC(=O)NC4CC4)ccc31)CC(C1CCOCC1)CC2 (stereo unspecified) |  | 47 µL/min/mg | 1 µM (≈ 0.438 µg/mL) |  |  |  |  |  | > 31000 nM
CCN(CCCC(=O)NC1CC1)C(=O)c1ccc2c(c1)c1c(n2C)CCC(C2CCOCC2)C1 (stereo unspecified) | 114% | 143 µL/min/mg | 224 µM (≈ 104 µg/mL) | 2.9 nM |  |  |  |  | 
